# From ChEMBL document CHEMBL3272036, “Reactions of 2-acyloxyisobutyryl halides with nucleosides. Synthesis and biological evaluation of some 3"-acyl and 3',5'-diacyl derivatives of 1-beta-D-arabinofuranosylcytosine” (J Med Chem, 1976)
# Activity calls are given as the source filed them. The rule behind the calls is not given here.
# Tests used:
# [1] = test system: L1210; assay: Antitumor activity against mouse L1210 cells allografted in ip dosed mouse administered as single dose relative to vehicle-treated control; format: functional
# Outline: (§1)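 Leukemic L1210 cells were introduced into mice. Each compound was then given as a single intraperitoneal injection 24 h later. Activity is expressed as % increase in life span (ILS), with the count of 30-day survivors per group. Doses tested were 100, 200, 500 and 1000 mg/kg.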
# [2] = test system: L1210; assay: Antitumor activity against mouse L1210 cells allografted in BDF1 mouse assessed as survival at 1000 mg/kg, ip administered as single dose measured on day 30 relative to vehicle-treated control; format: functional, organism-based; set-up: dose 1000 mg/kg; outline: as §1
# [3] = test system: L1210; assay: Antitumor activity against mouse L1210 cells allografted in BDF1 mouse assessed as increase in life span at 100 mg/kg, ip administered as single dose relative to vehicle-treated control; format: functional; conditions: route intraperitoneal
# Outline: (§2)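 Single intraperitoneal injection given 24 h after the leukemic cells were introduced, at 100, 200, 500 or 1000 mg/kg. Read-out is % increase in life span (ILS), with the count of 30-day survivors per group recorded (group sizes 7–8 mice).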
# [4] = test system: L1210; assay: Chemotherapeutic index, ratio of ILSmax for antitumor activity against mouse L1210 cells allografted in BDF1 mouse to ILS30 for antitumor activity against mouse L1210 cells allografted in BDF1 mouse; format: functional
# Outline: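 Dose-response curves were determined in L1210-bearing mice, each receiving a single ip injection 24 h after leukemic cell introduction. Chemotherapeutic index = the dose producing maximum % ILS divided by the dose giving 30% ILS.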
# [5] = test system: HeLa; assay: Cytotoxicity against human HeLa cells after 48 hrs by Coulter counter analysis; format: functional; conditions: read-out: ED50 (the source's name)
# [6] = test system: Vaccinia virus; assay: Antiviral activity against Vaccinia virus IHD infected in African green monkey BGM cells assessed as plaque reduction measured on day 5 by disk diffusion assay; format: functional; conditions: Orthopoxvirus vaccinia, 120 h, read-out: ED50 (the source's name)
# [7] = test system: Herpesviridae sp.; assay: Antiviral activity against Herpes Simplex virus HF infected in African green monkey BGM cells assessed as plaque reduction measured on day 5 by disk diffusion assay; format: functional; conditions: 120 h, read-out: ED50 (the source's name)
# [8] = test system: L1210; assay: Antitumor activity against mouse L1210 cells allografted in BDF1 mouse assessed as increase in life span at 200 mg/kg, ip administered as single dose relative to vehicle-treated control; format: functional; conditions: route intraperitoneal; outline: as §2
# [9] = test system: L1210; assay: Antitumor activity against mouse L1210 cells allografted in BDF1 mouse assessed as increase in life span at 1000 mg/kg, ip administered as single dose relative to vehicle-treated control; format: functional; conditions: route intraperitoneal; outline: as §2
# [10] = test system: L1210; assay: Antitumor activity against mouse L1210 cells allografted in BDF1 mouse assessed as increase in life span at 500 mg/kg, ip administered as single dose relative to vehicle-treated control; format: functional; conditions: route intraperitoneal; outline: as §2
# [11] = test system: L1210; assay: Antitumor activity against mouse L1210 cells allografted in BDF1 mouse assessed as survival at 200 mg/kg, ip administered as single dose measured on day 30 relative to vehicle-treated control; format: functional, organism-based; set-up: dose 200 mg/kg; outline: as §1
# [12] = test system: L1210; assay: Antitumor activity against mouse L1210 cells allografted in BDF1 mouse assessed as survival at 500 mg/kg, ip administered as single dose measured on day 30 relative to vehicle-treated control; format: functional, organism-based; set-up: dose 500 mg/kg; outline: as §1
# [13] = test system: L1210; assay: Antitumor activity against mouse L1210 cells allografted in BDF1 mouse assessed as survival at 50 mg/kg, ip administered as single dose measured on day 30 relative to vehicle-treated control; format: functional, organism-based; set-up: dose 50 mg/kg
# [14] = test system: L1210; assay: Antitumor activity against mouse L1210 cells allografted in BDF1 mouse assessed as survival at 100 mg/kg, ip administered as single dose measured on day 30 relative to vehicle-treated control; format: functional, organism-based; set-up: dose 100 mg/kg; outline: as §1
smiles,measurement,setting,value
CCCCCCCCCCCCCCCCCCCCCC(=O)O[C@H]1[C@H](O)[C@H](n2ccc(N)nc2=O)O[C@@H]1CO,ILS30,[1],2 mg/kg
same,ILSmax,[1],2000 mg/kg
same,Activity,[2],Active
same,ILS at 100 mg/kg,[3],> 200%
same,Ratio,[4],1000
same,EC50,[5],1.1 µg/mL
same,EC50,[6],> 30000 nM
same,EC50,[7],> 30000 nM
same,ILS at 200 mg/kg,[8],> 215%
same,ILS at 1000 mg/kg,[9],> 240%
CCCCCCCCCCC(=O)OC[C@H]1O[C@@H](n2ccc(N)nc2=O)[C@@H](O)[C@@H]1OC(=O)CCCCCCCCCC,ILS at 500 mg/kg,[10],117%
same,ILS at 100 mg/kg,[3],> 280%
same,Activity,[11],inactive
same,Activity,[12],Active
same,EC50,[5],0.4 µg/mL
same,EC50,[6],300 nM
same,EC50,[7],780 nM
same,ILS at 200 mg/kg,[8],> 300%
CCCCCCCC/C=C\CCCCCCCC(=O)OC[C@H]1O[C@@H](n2ccc(N)nc2=O)[C@@H](O)[C@@H]1OC(=O)CCCCCCC/C=C\CCCCCCCC.Cl,ILS at 100 mg/kg,[3],70%
same,EC50,[5],1.1 µg/mL
same,EC50,[6],17500 nM
same,Activity,[13],inactive
same,EC50,[7],> 30000 nM
same,ILS at 200 mg/kg,[8],> 190%
CCCCCCCC/C=C\CCCCCCCCCCCC(=O)O[C@H]1[C@H](O)[C@H](n2ccc(N)nc2=O)O[C@@H]1CO,ILS at 500 mg/kg,[10],-34%
same,Activity,[14],Active
same,Activity,[2],inactive
same,ILS at 100 mg/kg,[3],> 280%
same,Activity,[11],Active
same,Activity,[12],inactive
same,EC50,[5],0.16 µg/mL
same,EC50,[6],17500 nM
same,EC50,[7],> 30000 nM
same,ILS at 200 mg/kg,[8],> 280%
CCCCCCCCCC(=O)OC[C@H]1O[C@@H](n2ccc(N)nc2=O)[C@@H](O)[C@@H]1O,ILS30,[1],20 mg/kg
same,ILSmax,[1],500 mg/kg
same,ILS at 500 mg/kg,[10],> 122%
same,Activity,[14],inactive
same,ILS at 100 mg/kg,[3],59%
same,Ratio,[4],25
same,EC50,[5],0.1 µg/mL
same,EC50,[6],180 nM
same,EC50,[7],860 nM
same,ILS at 200 mg/kg,[8],> 114%
same,ILS at 1000 mg/kg,[9],-45%
CCCCCCCCCC(=O)O[C@H]1[C@H](O)[C@H](n2ccc(N)nc2=O)O[C@@H]1CO,ILS30,[1],5 mg/kg
same,ILSmax,[1],150 mg/kg
same,ILS at 500 mg/kg,[10],> 161%
same,Activity,[2],inactive
same,ILS at 100 mg/kg,[3],> 241%
same,Ratio,[4],30
same,EC50,[5],0.09 µg/mL
same,EC50,[6],100 nM
same,EC50,[7],340 nM
same,ILS at 200 mg/kg,[8],> 224%
same,ILS at 1000 mg/kg,[9],-23%
CCCCCCCCCCCCCCCCCCCCCC(=O)OC[C@H]1O[C@@H](n2ccc(N)nc2=O)[C@@H](O)[C@@H]1O,ILS30,[1],1 mg/kg
same,ILSmax,[1],500 mg/kg
same,ILS at 500 mg/kg,[10],> 295%
same,Activity,[2],inactive
same,ILS at 100 mg/kg,[3],> 228%
same,Activity,[11],Active
same,Activity,[12],Active
same,Ratio,[4],500
same,EC50,[5],0.04 µg/mL
same,EC50,[6],450 nM
same,EC50,[7],12000 nM
same,ILS at 200 mg/kg,[8],> 295%
same,ILS at 1000 mg/kg,[9],45%
CCCCCCCCCCCCCCCCCCCC(=O)O[C@H]1[C@H](O)[C@H](n2ccc(N)nc2=O)O[C@@H]1CO,ILS at 500 mg/kg,[10],> 274%
same,Activity,[14],inactive
same,Activity,[2],Active
same,ILS at 100 mg/kg,[3],91%
same,Activity,[11],inactive
same,EC50,[5],0.1 µg/mL
same,EC50,[6],> 30000 nM
same,EC50,[7],> 30000 nM
same,ILS at 200 mg/kg,[8],164%
same,ILS at 1000 mg/kg,[9],> 295%
CCCCCCCCCCCCCC(=O)O[C@H]1[C@H](O)[C@H](n2ccc(N)nc2=O)O[C@@H]1CO,ILS at 500 mg/kg,[10],-21%
same,Activity,[2],inactive
same,ILS at 100 mg/kg,[3],> 266%
same,Activity,[11],Active
same,Activity,[12],inactive
same,EC50,[5],0.08 µg/mL
same,EC50,[6],180 nM
same,EC50,[7],640 nM
same,ILS at 200 mg/kg,[8],> 284%
same,ILS at 1000 mg/kg,[9],-23%
CCCCCCCCCCCCCCCC(=O)OC[C@H]1O[C@@H](n2ccc(N)nc2=O)[C@@H](O)[C@@H]1O,ILS30,[1],2 mg/kg
same,ILSmax,[1],150 mg/kg
same,ILS at 500 mg/kg,[10],-40%
same,Activity,[14],Active
same,ILS at 100 mg/kg,[3],> 257%
same,Activity,[12],inactive
same,Ratio,[4],75
same,EC50,[5],0.08 µg/mL
same,EC50,[6],300 nM
same,EC50,[7],1140 nM
same,ILS at 200 mg/kg,[8],> 224%
CCCCCCCC(=O)O[C@H]1[C@H](O)[C@H](n2ccc(N)nc2=O)O[C@@H]1CO,ILS at 500 mg/kg,[10],37%
same,Activity,[14],inactive
same,Activity,[2],inactive
same,ILS at 100 mg/kg,[3],34%
same,Activity,[11],inactive
same,Activity,[12],inactive
same,EC50,[5],0.1 µg/mL
same,EC50,[6],110 nM
same,EC50,[7],640 nM
same,ILS at 200 mg/kg,[8],48%
same,ILS at 1000 mg/kg,[9],11%
Nc1ccn([C@@H]2O[C@H](CO)[C@@H](O)[C@@H]2O)c(=O)n1 [CYTARABINE],ILS at 500 mg/kg,[10],16%
same,Activity,[14],inactive
same,Activity,[2],inactive
same,ILS at 100 mg/kg,[3],8%
same,Activity,[11],inactive
same,Activity,[12],inactive
same,EC50,[5],0.05 µg/mL
same,EC50,[6],70 nM
same,EC50,[7],160 nM
same,ILS at 200 mg/kg,[8],7%
same,ILS at 1000 mg/kg,[9],34%
CCCCCCCCCCCCCCCC(=O)O[C@H]1[C@H](O)[C@H](n2ccc(N)nc2=O)O[C@@H]1CO,ILS30,[1],1 mg/kg
same,ILSmax,[1],200 mg/kg
same,ILS at 500 mg/kg,[10],-20%
same,Activity,[14],Active
same,Activity,[2],inactive
same,ILS at 100 mg/kg,[3],> 295%
same,Activity,[11],Active
same,Activity,[12],inactive
same,Ratio,[4],200
same,EC50,[5],0.24 µg/mL
same,EC50,[6],140 nM
same,EC50,[7],670 nM
same,ILS at 200 mg/kg,[8],> 295%
same,ILS at 1000 mg/kg,[9],-19%
CC(=O)O[C@H]1[C@H](O)[C@H](n2ccc(N)nc2=O)O[C@@H]1CO,ILS at 500 mg/kg,[10],20%
same,Activity,[14],inactive
same,ILS at 100 mg/kg,[3],14%
same,Activity,[11],inactive
same,Activity,[12],inactive
same,EC50,[5],0.14 µg/mL
same,EC50,[6],580 nM
same,EC50,[7],1450 nM
same,ILS at 200 mg/kg,[8],19%
CCCC(=O)O[C@H]1[C@H](O)[C@H](n2ccc(N)nc2=O)O[C@@H]1CO,ILS at 500 mg/kg,[10],22%
same,Activity,[11],inactive
same,Activity,[12],inactive
same,EC50,[5],0.11 µg/mL
same,EC50,[6],1200 nM
same,EC50,[7],2800 nM
same,ILS at 200 mg/kg,[8],13%
